In ChEMBL document CHEMBL3352195, “14,15-Epoxyeicosa-5,8,11-trienoic Acid (14,15-EET) surrogates: carboxylate modifications” (J Med Chem, 2014):

Columns and labels:
[1] = Vasorelaxant activity in bovine coronary artery assessed as reduction of U46619-induced contraction at 10 uM; format: functional, Bos taurus; set-up: scale not given: the % may be the effect or the level left
Summary of the method: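 Precontracted bovine coronary artery rings were exposed to test agent at 10 μM. Relaxation is expressed as a percentage relative to a 14,15-EET control run in the same preparation. Bioassay determinations n = 3−5.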

[2] = Vasorelaxant activity in bovine coronary artery assessed as reduction of U46619-induced contraction; format: functional, tissue-based, Bos taurus
Summary of the method: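 Bovine coronary artery rings, precontracted, exposed to compound to obtain a concentration–response for relaxation. The value is the EC50 for vasorelaxation. Bioassay determinations n = 3−5.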

[3] = biological target: T1, Bifunctional epoxide hydrolase 2 (Homo sapiens, UniProt P34913); assay: Inhibition of recombinant human sEH using CMNPC substrate by fluoresecent-based assay
T1 sequence (P34913 whole entry): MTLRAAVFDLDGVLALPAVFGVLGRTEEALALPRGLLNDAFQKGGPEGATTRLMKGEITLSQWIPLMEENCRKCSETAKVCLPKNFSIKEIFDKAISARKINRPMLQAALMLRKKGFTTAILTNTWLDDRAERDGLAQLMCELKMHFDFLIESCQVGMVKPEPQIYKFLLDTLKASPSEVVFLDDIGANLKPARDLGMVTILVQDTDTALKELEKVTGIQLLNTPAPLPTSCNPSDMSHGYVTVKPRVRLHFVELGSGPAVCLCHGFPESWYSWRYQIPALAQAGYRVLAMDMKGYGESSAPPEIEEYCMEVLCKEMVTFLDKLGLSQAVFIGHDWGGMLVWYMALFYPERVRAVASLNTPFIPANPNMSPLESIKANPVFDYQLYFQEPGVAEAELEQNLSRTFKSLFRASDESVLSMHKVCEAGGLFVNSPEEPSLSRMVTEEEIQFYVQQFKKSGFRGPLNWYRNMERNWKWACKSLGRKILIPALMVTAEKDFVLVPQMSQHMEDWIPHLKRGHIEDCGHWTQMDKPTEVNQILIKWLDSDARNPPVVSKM

CCCCCNC(=O)NCCCC/C=C\CCCCCCC(=O)NS(=O)(=O)c1ccccc1
Activity [1]: 73% | EC50 [2]: 6000 nM

CCCCCNC(=O)NCCCC/C=C\CCCCC[S+]([O-])c1ncn[nH]1 (stereo not drawn)
EC50 [2]: 3500 nM

CCCCCCC(=O)N(CCCCCOc1cccc2sc(NC(C)=O)nc12)C(C)C
Activity [1]: 96% | IC50 [3]: > 500 nM

CCCCNC(=O)C(=O)NCCCC/C=C\CCCCCCc1nnn[nH]1
Activity [1]: 96% | IC50 [3]: > 500 nM | EC50 [2]: 1700 nM

CCCCCNC(=O)NCCCC/C=C\CCCCCCC(=O)N[C@@H](CC(=O)[O-])C(=O)[O-].[Na+].[Na+]
Activity [1]: 91% | EC50 [2]: 1600 nM

CCCCCNC(=O)NCCCC/C=C\CCCCCCc1nnn[nH]1
Activity [1]: 119% | EC50 [2]: 180 nM

CCCCNC(=O)C(=O)NCCCCCOc1cccc2sc(NC(C)=O)nc12
Activity [1]: 96% | IC50 [3]: > 500 nM | EC50 [2]: 2400 nM

CCCCCNC(=O)NCCCC/C=C\CCCCCNS(=O)(=O)c1ccccc1
EC50 [2]: 3400 nM

CCCCCNC(=O)NCCCC/C=C\CCCCCSc1nnn[nH]1
EC50 [2]: 3700 nM

CCCCCNC(=O)NCCCC/C=C\CCCCCS(=O)(=O)c1ccccc1O
EC50 [2]: 5000 nM

CCCCCN(C)C(=O)N(C)CCCC/C=C\CCCCCCC(=O)NCC(=O)O
Activity [1]: 92% | IC50 [3]: > 500 nM | EC50 [2]: 2750 nM

CCCCNC(=O)C(=O)NCCCC/C=C\CCCCCCC(=O)OCCOCCOCCO
Activity [1]: 104% | IC50 [3]: > 500 nM | EC50 [2]: 1500 nM

CCCCCNC(=O)NCCCC/C=C\CCCCCS(=O)(=O)c1ncn[nH]1
EC50 [2]: 3100 nM

CCCCCNC(=O)NCCCC/C=C\CCCCCCP(=O)([O-])[O-].[Na+].[Na+]
Activity [1]: 71% | EC50 [2]: > 10000 nM

CCCCCNC(=O)NCCCC/C=C\CCCCCCS(=O)(=O)[O-].[Na+]
Activity [1]: 63% | EC50 [2]: 7600 nM

CCCCCCC(=O)N(CCCC/C=C\CCCCCCC(=O)OCCOCCOCCO)C(C)C
Activity [1]: 86% | IC50 [3]: > 500 nM | EC50 [2]: 2900 nM

CCCCCNC(=O)NCCCC/C=C\CCCCCSc1ncn[nH]1
EC50 [2]: 9800 nM

CCCCCCC(=O)N(CCCC/C=C\CCCCCCC1=NOS(=O)N1)C(C)C (stereo not drawn)
Activity [1]: 109% | IC50 [3]: > 500 nM | EC50 [2]: 320 nM

CCCCCCC(=O)N(CCCC/C=C\CCCCCCc1nnn[nH]1)C(C)C
Activity [1]: 74% | IC50 [3]: > 500 nM | EC50 [2]: 1000 nM

CCCCCNC(=O)NCCCC/C=C\CCCCCCCc1nnn[nH]1
Activity [1]: 110% | EC50 [2]: 1100 nM

CCCCCNC(=O)NCCCC/C=C\CCCCCCc1noc(=S)[nH]1
Activity [1]: 93% | EC50 [2]: 3300 nM

CCCCCC1OC1C/C=C\C/C=C\C/C=C\CCCC(=O)O (stereo not drawn)
Activity [1]: 85% | EC50 [2]: 2200 nM

CCCCCNC(=O)NCCCC/C=C\CCCCCCc1nsc(=O)[nH]1
Activity [1]: 54% | EC50 [2]: 2400 nM

CCCCCNC(=O)NCCCC/C=C\CCCCCCc1noc(=O)[nH]1
Activity [1]: 89% | EC50 [2]: 1100 nM

CCCCCCC(=O)N(CCCC/C=C\CCCCCCC(=O)NCC(=O)O)C(C)C
Activity [1]: 95% | IC50 [3]: > 500 nM | EC50 [2]: 1900 nM

CCCCCNC(=O)NCCCCCOc1cccc2sc(NC(C)=O)nc12
Activity [1]: 73% | IC50 [3]: > 500 nM | EC50 [2]: 900 nM

CCCCCNC(=O)NCCCC/C=C\CCCCCSc1ccccc1O
EC50 [2]: > 10000 nM

CCCCCNC(=O)NCCCC/C=C\CCOc1cccc2sc(NC(C)=O)nc12
EC50 [2]: 3300 nM

CCCCCNC(=O)NCCCC/C=C\CCCCCCC(=O)NS(C)(=O)=O
Activity [1]: 61% | EC50 [2]: 6700 nM

CCCCNC(=O)C(=O)NCCCC/C=C\CCCCCCc1noc(=S)[nH]1
Activity [1]: 116% | IC50 [3]: > 500 nM | EC50 [2]: 360 nM

CCCCCNC(=O)NCCCC/C=C\CCCCCC1SC(=O)NC1=O (stereo not drawn)
EC50 [2]: > 10000 nM

CCCCCNC(=O)NCCCC/C=C\CCCCCCC1=NOS(=O)N1 (stereo not drawn)
Activity [1]: 109% | EC50 [2]: 340 nM

CCCCCNC(=O)NCCCC/C=C\CCCCCCC(=O)OCCOCCOCCO
Activity [1]: 72% | EC50 [2]: 5100 nM

CCCCCNC(=O)NCCCC/C=C\CCCCOCC(=O)O
Activity [1]: 49%
